{
  "source": "paper PMC11929782",
  "about": "(Scientific Reports, 2025)",
  "key": {"IL17RC": {"molecular_target": "T1, IL17RC (Homo sapiens, UniProt Q8NAC3)", "T1 sequence (Q8NAC3 21-791)": "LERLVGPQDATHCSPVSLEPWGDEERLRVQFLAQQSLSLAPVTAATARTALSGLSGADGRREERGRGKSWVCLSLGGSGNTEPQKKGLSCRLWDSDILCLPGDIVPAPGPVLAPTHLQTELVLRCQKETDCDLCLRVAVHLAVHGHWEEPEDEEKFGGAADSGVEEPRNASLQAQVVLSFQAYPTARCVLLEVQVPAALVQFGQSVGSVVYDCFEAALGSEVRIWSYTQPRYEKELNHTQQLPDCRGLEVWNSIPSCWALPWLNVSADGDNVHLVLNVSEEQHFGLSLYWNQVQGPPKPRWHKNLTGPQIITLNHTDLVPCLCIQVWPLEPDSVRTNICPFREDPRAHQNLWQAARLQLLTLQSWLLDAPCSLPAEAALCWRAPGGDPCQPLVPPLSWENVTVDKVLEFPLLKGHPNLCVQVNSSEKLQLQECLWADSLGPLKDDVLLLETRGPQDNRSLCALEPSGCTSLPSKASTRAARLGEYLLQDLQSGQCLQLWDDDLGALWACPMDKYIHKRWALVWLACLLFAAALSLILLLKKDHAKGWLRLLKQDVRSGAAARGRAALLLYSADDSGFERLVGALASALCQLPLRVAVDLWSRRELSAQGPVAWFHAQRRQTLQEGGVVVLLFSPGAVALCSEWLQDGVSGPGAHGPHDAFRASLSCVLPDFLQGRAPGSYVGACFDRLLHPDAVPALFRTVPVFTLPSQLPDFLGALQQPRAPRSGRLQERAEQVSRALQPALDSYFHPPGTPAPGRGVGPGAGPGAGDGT", "assay": "ELISA binding assay, IL17RC", "conditions": "read at 450 nm"}, "THP-1 cells": {"tested_on": "THP-1 cells", "assay": "Cytotoxicity, CCK-8 assay", "type": "cell-based, human", "conditions": "THP-1, normal and IL17RA-deficient cells, varying concentrations, 24 h", "how_it_was_run": "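THP-1 cells were cultured in RPMI1640 (0.05 mM β-mercaptoethanol, 10% FBS). They were made into M1 macrophages with 100 ng/ml PMA for 120 h, then 1 µg/ml LPS plus 20 ng/ml IFNγ for 24 h. IL17RA was knocked down by siRNA, with cells harvested at 48 h. Normal and knockdown cells (1 × 10⁴ cells/ml) received test compound at varied concentrations for 24 h. CCK-8 for 4 h; A450. Mean ± SEM, ≥3 independent experiments.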"}, "RAW264.7 cells": {"tested_on": "RAW264.7 cells", "assay": "Cytotoxicity, CCK-8 assay", "type": "cell-based, murine", "conditions": "RAW264.7, normal and IL17RA-deficient cells, varying concentrations, 24 h", "how_it_was_run": "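RAW264.7 cells were cultured in RPMI1640 (0.05 mM β-mercaptoethanol, 10% FBS) and polarized to M1 with 1 µg/ml LPS plus 20 ng/ml IFNγ for 24 h. IL17RA was knocked down by siRNA transfection, with cells harvested at 48 h. Normal and knockdown cells (1 × 10⁴ cells/ml) were treated 24 h with varied test compound concentrations. CCK-8 was added for 4 h, then absorbance read at 450 nm. Mean ± SEM, ≥3 independent experiments.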"}, "HaCaT cells": {"tested_on": "HaCaT cells", "assay": "Cytotoxicity, CCK-8 assay", "type": "cell-based, human", "conditions": "normal and IL17RA-deficient cells, varying concentrations, 24 h", "how_it_was_run": "(§1)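 HaCaT and NIH3T3 cells were grown in DMEM with 10% FBS at 37 °C and 5% CO2. IL17RA was knocked down with siRNA and Lipofectamine 2000, and cells were harvested 48 h post-transfection. Normal and knockdown cells were seeded at 1 × 10⁴ cells/ml and exposed to a range of test compound concentrations for 24 h. CCK-8 was added for 4 h and absorbance read at 450 nm. Mean ± SEM, ≥3 independent experiments.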"}, "NIH3T3 cells": {"tested_on": "NIH3T3 cells", "assay": "Cytotoxicity, CCK-8 assay", "type": "cell-based, murine", "conditions": "NIH3T3, normal and IL17RA-deficient cells, varying concentrations, 24 h", "how_it_was_run": "as §1"}, "IL17F": {"molecular_target": "T2, IL17F (Homo sapiens, UniProt Q96PD4)", "T2 sequence (Q96PD4 31-163)": "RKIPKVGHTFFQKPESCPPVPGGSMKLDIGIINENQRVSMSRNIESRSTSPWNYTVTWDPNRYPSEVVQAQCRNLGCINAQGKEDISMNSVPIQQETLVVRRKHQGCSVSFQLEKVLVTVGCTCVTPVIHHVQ", "assay": "ELISA binding assay, IL17F", "conditions": "read at 450 nm"}, "IL17A": {"molecular_target": "IL17A (Homo sapiens, UniProt Q16552)", "sequence (Q16552 24-155, species assumed)": "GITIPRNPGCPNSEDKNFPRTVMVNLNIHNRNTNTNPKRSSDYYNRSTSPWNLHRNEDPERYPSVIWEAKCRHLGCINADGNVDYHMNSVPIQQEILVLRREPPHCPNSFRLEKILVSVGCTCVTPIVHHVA", "assay": "ELISA binding assay, IL17A", "conditions": "read at 450 nm"}, "[1]": {"conditions": "patients, long-term studies; cited from earlier work"}, "Human IL17RA protein [2]": {"molecular_target": "T3, Human IL17RA protein (human, UniProt Q96F46 33-320)", "assay": "SPR"}, "Human IL17RA protein [3]": {"molecular_target": "T3, Human IL17RA protein", "assay": "MST"}},
  "note": "Ends that are not written are not given here.",
  "data": [
    {"molecule": "ASPVIYHL-NH2 [AL-8(0)]", "values": [
      {"measurement": "EC50 for binding to IL17RC", "setting": "IL17RC", "value": "no measurable"},
      {"measurement": "Cytotoxicity (cell viability, CCK-8)", "setting": "THP-1 cells", "value": "not directly cytotoxic"},
      {"measurement": "Cytotoxicity (cell viability, CCK-8)", "setting": "RAW264.7 cells", "value": "not directly cytotoxic"},
      {"measurement": "Cytotoxicity (cell viability, CCK-8)", "setting": "HaCaT cells", "value": "not directly cytotoxic"},
      {"measurement": "Cytotoxicity (cell viability, CCK-8)", "setting": "NIH3T3 cells", "value": "not directly cytotoxic"},
      {"measurement": "EC50 for binding to IL17F", "setting": "IL17F", "value": "no measurable"},
      {"measurement": "EC50 for binding to IL17A", "setting": "IL17A", "value": "no measurable"}
    ]},
    {"molecule": "Ixekizumab", "values": [
      {"measurement": "Immunogenicity", "setting": "[1]", "value": "variable immunogenicity"}
    ]},
    {"molecule": "Secukinumab", "values": [
      {"measurement": "ADA incidence rate", "setting": "[1]", "value": "< 1", "unit": "%"}
    ]},
    {"molecule": "ASPVIYHL-NH2", "note": "[AL-8(0)]", "values": [
      {"measurement": "Kd", "setting": "Human IL17RA protein [2]", "value": 83, "unit": "nM"},
      {"measurement": "Kd", "setting": "Human IL17RA protein [3]", "value": 89, "unit": "nM"}
    ]}
  ]
}
